Results: ChEMBL document CHEMBL4020761, “Exploration of pyrrole derivatives to find an effective potassium-competitive acid blocker with moderately long-lasting suppression of gastric acid secretion” (Bioorg Med Chem, 2017)
Activity calls are given as the source filed them. The rule behind the calls is not given here.

Tests used:
[1] = Inhibition of H+/K+-ATPase in porcine stomach gastric mucosal microsomes assessed as reduction in inorganic phosphate production using ATP as substrate preincubated for 30 mins followed by ATP addition in presence of KCl at pH 6.5 by malachite green reagent based colorimetric assay; parameters: species or system Sus scrofa
[2] = Drug uptake in Sprague-Dawley rat stomach at 0.2 mg/kg, iv administered as cassette dose after 10 mins by LC-MS/MS analysis; assay type: ADME, organism-based; conditions: read-out: Drug uptake
Method in brief: (§1)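 Fasted male Sprague-Dawley rats given compounds iv by cassette dosing at 0.2 mg/kg (as free base). Plasma and stomach sampled at 10 min, 1, 4 and 24 h. Plasma and 20% stomach homogenate in saline deproteinized with acetonitrile containing internal standard, then LC/MS/MS. AUC calculated for plasma and stomach. Values are averages of three rats.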

CYP3A4 = CYP3A4 (Homo sapiens, UniProt P08684); assay: Inhibition of CYP3A4 (unknown origin) expressed in insect cells at 10 uM using testosterone as substrate after 15 mins by HPLC analysis relative to control; assay type: ADME; conditions: recombinant CYP3A4 expressed in insect cells, probe testosterone
CYP3A4, sequence (P08684 whole entry): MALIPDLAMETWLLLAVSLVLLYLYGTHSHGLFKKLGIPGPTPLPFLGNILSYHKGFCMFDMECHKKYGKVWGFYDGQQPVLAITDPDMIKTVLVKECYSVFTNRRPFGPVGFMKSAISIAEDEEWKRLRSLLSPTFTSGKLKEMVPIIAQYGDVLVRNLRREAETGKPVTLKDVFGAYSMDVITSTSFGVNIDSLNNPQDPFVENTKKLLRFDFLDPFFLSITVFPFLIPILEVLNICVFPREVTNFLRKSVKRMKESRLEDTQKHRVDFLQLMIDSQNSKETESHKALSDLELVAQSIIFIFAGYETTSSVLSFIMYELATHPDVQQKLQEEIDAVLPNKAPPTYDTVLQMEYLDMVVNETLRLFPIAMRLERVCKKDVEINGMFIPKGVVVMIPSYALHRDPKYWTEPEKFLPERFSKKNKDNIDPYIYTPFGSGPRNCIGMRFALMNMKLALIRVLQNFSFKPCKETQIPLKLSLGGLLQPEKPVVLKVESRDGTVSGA
Method in brief: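 Testosterone substrate at 100 μmol/L with 10 nmol/L insect-cell-expressed CYP3A4 and 10 μmol/L test compound, incubated 15 min at 37 °C. 6β-hydroxytestosterone quantified by HPLC with UV detection.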

[3] = Drug uptake in Sprague-Dawley rat stomach at 0.2 mg/kg, iv administered as cassette dose after 4 hrs by LC-MS/MS analysis; assay type: ADME, organism-based; conditions: read-out: Drug uptake; method in brief: as §1
[4] = Drug uptake in Sprague-Dawley rat stomach at 0.2 mg/kg, iv administered as cassette dose after 1 hr by LC-MS/MS analysis; assay type: ADME, organism-based; conditions: read-out: Drug uptake; method in brief: as §1
hERG (KCNH2) = hERG (KCNH2) (Homo sapiens, UniProt Q12809); assay: Inhibition of human ERG expressed in HEK cells at 10 uM at -75 mV holding potential by Whole-cell voltage clamp assay relative to control; assay type: cell-based; conditions: HEK cells expressing human ERG
hERG (KCNH2), sequence (Q12809 whole entry): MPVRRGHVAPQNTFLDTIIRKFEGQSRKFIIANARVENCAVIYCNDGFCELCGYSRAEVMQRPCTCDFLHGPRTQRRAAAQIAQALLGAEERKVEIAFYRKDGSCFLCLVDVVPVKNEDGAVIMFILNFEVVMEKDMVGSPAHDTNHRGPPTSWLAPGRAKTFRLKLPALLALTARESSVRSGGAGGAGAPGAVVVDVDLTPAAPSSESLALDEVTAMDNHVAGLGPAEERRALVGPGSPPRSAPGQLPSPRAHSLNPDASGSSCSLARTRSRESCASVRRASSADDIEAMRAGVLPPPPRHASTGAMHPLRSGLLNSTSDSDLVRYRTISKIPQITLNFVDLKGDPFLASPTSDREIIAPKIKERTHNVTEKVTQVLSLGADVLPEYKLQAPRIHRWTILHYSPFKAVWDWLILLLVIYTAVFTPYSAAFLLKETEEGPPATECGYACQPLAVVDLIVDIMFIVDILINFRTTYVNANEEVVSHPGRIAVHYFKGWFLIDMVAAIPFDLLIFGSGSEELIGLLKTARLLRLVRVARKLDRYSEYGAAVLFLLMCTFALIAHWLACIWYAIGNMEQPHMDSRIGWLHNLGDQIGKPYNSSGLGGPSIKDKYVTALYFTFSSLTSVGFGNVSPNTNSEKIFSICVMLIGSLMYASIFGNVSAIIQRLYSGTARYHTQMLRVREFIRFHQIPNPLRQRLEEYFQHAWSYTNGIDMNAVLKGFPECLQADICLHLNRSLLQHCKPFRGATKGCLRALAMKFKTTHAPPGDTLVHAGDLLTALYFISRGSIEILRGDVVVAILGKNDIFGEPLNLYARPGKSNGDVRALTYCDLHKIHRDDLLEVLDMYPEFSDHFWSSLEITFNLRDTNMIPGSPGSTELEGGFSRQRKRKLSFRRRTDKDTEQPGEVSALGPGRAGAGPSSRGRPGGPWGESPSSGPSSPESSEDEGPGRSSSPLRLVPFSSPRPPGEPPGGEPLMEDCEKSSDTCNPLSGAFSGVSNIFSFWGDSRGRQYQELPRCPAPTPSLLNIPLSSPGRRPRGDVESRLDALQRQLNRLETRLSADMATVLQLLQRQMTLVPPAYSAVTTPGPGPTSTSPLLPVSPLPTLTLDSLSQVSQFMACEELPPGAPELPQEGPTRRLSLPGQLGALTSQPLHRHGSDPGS

[5] = Plasma concentration in Sprague-Dawley rat at 0.2 mg/kg, iv administered as cassette dose after 10 mins by LC-MS/MS analysis; assay type: ADME, organism-based; method in brief: as §1
[6] = Plasma concentration in Sprague-Dawley rat at 0.2 mg/kg, iv administered as cassette dose after 1 hr by LC-MS/MS analysis; assay type: ADME, organism-based; method in brief: as §1
[7] = Lipophilicity, log D of the compound at pH 7.4 by HPLC analysis; assay type: physicochemical; conditions: buffer
Method in brief: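 At pH 7.4, log D derived from HPLC retention time relative to standard compounds.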

[8] = Cytotoxicity against human HepG2 cells assessed as cellular ATP level at 100 uM after 1 day by ATPLite assay relative to control; assay type: cell-based; conditions: read-out: Activity
[9] = Drug uptake in Sprague-Dawley rat stomach at 0.2 mg/kg, iv administered as cassette dose after 24 hrs by LC-MS/MS analysis; assay type: ADME, organism-based; conditions: read-out: Drug uptake; method in brief: as §1
[10] = AUC in Sprague-Dawley rat plasma at 0.2 mg/kg, iv administered as cassette dose by LC-MS/MS analysis; assay type: ADME, organism-based; method in brief: as §1
Stomach = assay: AUC in Sprague-Dawley rat stomach at 0.2 mg/kg, iv administered as cassette dose by LC-MS/MS analysis; assay type: ADME, organism-based; conditions: in vivo; method in brief: as §1
Rattus norvegicus [11] = assay: Inhibition of histamine-induced acid secretion in Jcl:Sprague-Dawley rat gastric at 1 mg/kg, iv pretreated for 3 mins after pylorus ligation followed by histamine.2HCl treatment measured after 3 hrs by titration method relative to control; assay type: functional
Method in brief: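 Anesthetized rats dosed iv at 1 mg/kg. Total acid output over 3 h after histamine injection compared with vehicle-treated rats.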

Rattus norvegicus [12] = assay: Inhibition of histamine-induced acid secretion in Jcl:Sprague-Dawley rat assessed as increase in pH of gastric perfusate at 1 mg/kg, iv pretreated for 3 mins after pylorus ligation followed by histamine.2HCl treatment measured after 3 hrs by glass electrode method; assay type: functional, organism-based
Rattus norvegicus [13] = assay: Inhibition of histamine-induced acid secretion in Jcl:Sprague-Dawley rat assessed as increase in pH of gastric perfusate at 1 mg/kg, iv pretreated for 3 mins after pylorus ligation followed by histamine.2HCl treatment measured after 180 to 300 mins by glass electrode method; assay type: functional, organism-based
Rattus norvegicus [14] = assay: Inhibition of histamine-induced acid secretion in po dosed rat assessed as increase in pH of gastric perfusate pretreated for 1 hr followed by pylorus ligation and histamine.2HCl treatment measured after 3 hrs by glass electrode method; assay type: functional, organism-based
Canis familiaris [15] = assay: Inhibition of histamine-induced acid secretion in dog heidenhain pouch at 1 mg/kg, po treated 1 day after and 1 to 48 hrs before histamine.2HCl treatment measured up to 24 hrs post dose by titration method; assay type: functional, organism-based; conditions: Canis lupus familiaris
Method in brief: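 Heidenhain pouch dogs dosed orally at 1 mg/kg, with histamine-stimulated acid secretion followed over time, up to 24 h after dosing. Mean ± SE from three or four dogs.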

[16] = Dissociation constant, pKa of the compound; assay type: physicochemical
Method in brief: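 pH-metric titration across pH 2–12 with an Ag/AgCl pH electrode.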

Rattus norvegicus [17] = assay: Inhibition of histamine-induced acid secretion in Jcl:Sprague-Dawley rat assessed as pH of gastric perfusate at 1 mg/kg, iv pretreated for 3 mins after pylorus ligation followed by histamine.2HCl treatment measured after 3 hrs by glass electrode method (reference value: 2); assay type: functional
Canis familiaris [18] = assay: Inhibition of histamine-induced acid secretion in dog heidenhain pouch at 1 mg/kg, po treated 1 day after and 1 to 48 hrs before histamine.2HCl treatment measured 30 mins post histamine challenge by titration method; assay type: functional, organism-based; conditions: Canis lupus familiaris
[19] = Stability of the compound under acidic condition; assay type: physicochemical
[20] = Inhibition of CYP450 (unknown origin); assay type: ADME; conditions: human
[21] = Plasma concentration in Sprague-Dawley rat at 0.2 mg/kg, iv administered as cassette dose after 4 hrs by LC-MS/MS analysis; assay type: ADME, organism-based; method in brief: as §1

Row | SMILES | IC50 [1] [nM] | concentration at 10 min [2] [ng/g] | inhibition at 0.25 h, 10 µM (CYP3A4) [%] | concentration at 4 h [3] [ng/g] | concentration at 1 h [4] [ng/g] | inhibition at 10 µM (hERG (KCNH2)) [%] | concentration at 10 min [5] [ng/mL] | concentration at 1 h [6] [ng/mL] | logD [7] | viability at 24 h, 100 µM [8] [%] | concentration at 24 h [9] [ng/g] | AUC [10] [ng·h/mL] | AUC (Stomach) [ng·h/g] | inhibition in vivo at 1 mg/kg (Rattus norvegicus [11]) [%] | inhibition (Rattus norvegicus [13]) | pH (Rattus norvegicus [17]) | other results
1 | CNCc1cn(S(=O)(=O)c2cccc(C)n2)c(-c2cccnc2F)c1F | 210 | 1080 | 22.9 | 527 | 999 | 13.9 | 41.7 | 10.3 | 0.71 | 83.8 | 3.3 | 41 | 8550 | 91 |  |  | 
2 | CNCc1cn(S(=O)(=O)c2ccc(C)nc2)c(-c2cccnc2F)c1F | 180 | 672 | -1.2 | 1180 | 1120 | 24.8 | 40.1 | 10.8 | 0.62 | 76.7 | 219 | 41 | 18284 | 97 | inactive |  | inhibition (Rattus norvegicus [12]): Active
3 | CNCc1cn(S(=O)(=O)c2cccc(OC)n2)c(-c2cccnc2F)c1F | 150 | 773 | 55.8 | 971 | 1260 | 82.3 | 43.5 | 14.9 | 1.03 | 69.8 | 47.9 | 50 | 14434 | 98 |  |  | inhibition (Rattus norvegicus [12]): Active
4 | CNCc1cn(S(=O)(=O)c2cc(C)ccn2)c(-c2cccnc2F)c1F | 73 | 947 | 4.3 | 682 | 927 | 45.1 | 39.4 | 8.1 | 0.48 | 85.5 | 28.9 | 35 | 10378 | 92 | inactive | 6 | inhibition (Rattus norvegicus [14]): Dose-dependent effect; inhibition (Canis familiaris [15]): Active; pKa [16]: 8.73; inhibition (Canis familiaris [18]): Active; Stability [19]: Stable; inhibition (INH) [20]: Not Active
5 | CNCc1cn(S(=O)(=O)c2cccnc2C)c(-c2cccnc2F)c1F | 210 | 507 | 30.1 | 300 | 577 | 14.8 | 25.3 | 8 | 0.48 | 97.4 |  | 32 | 4806 | 92 |  |  | concentration at 4 h [21]: 0.3 ng/mL
6 | CNCc1cn(S(=O)(=O)c2cccs2)c(-c2cccnc2F)c1F | 72 | 412 | 20.5 | 827 | 955 | 56.1 | 36.6 | 12.2 | 0.54 | 77.5 | 17.4 | 42 | 11717 | 98 |  |  | 
7 | CNCc1cn(S(=O)(=O)c2cncc(F)c2)c(-c2cccnc2F)c1F | 200 | 330 | 27 | 425 | 606 | 22.7 | 43 | 8.3 | 0.83 | 88.9 | 38.3 | 38 | 6599 | 99 | inactive | >5 | 
8 | CNCc1cn(S(=O)(=O)c2ccccn2)c(-c2cccnc2F)c1F | 97 | 617 | 7.7 | 337 | 809 | 9 | 36 | 7.9 | 0.44 | 94.8 | 2.1 | 33 | 5757 | 95 | inactive | 5 | inhibition (Canis familiaris [18]): Active
